Assay results published in ChEMBL document CHEMBL4152234, “Aminobenzothiazole derivatives stabilize the thermolabile p53 cancer mutant Y220C and show anticancer activity in p53-Y220C cell lines” (Eur J Med Chem, 2018).
Active and inactive are the calls of the source. The calls are words filed in the database; no cut-off is given here.

Experiments:
[1] = tested on: Cellular tumor antigen p53 (Homo sapiens), P04637 [Y220C]; assay: Activation of p53 Y220C mutant in human NUGC3 cells assessed as change in CCNG1 mRNA level at 60 uM after 18 hrs by RT-PCR method relative to control; assay type: cell-based
Outline: (§1)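 p53 signalling qPCR array covering 84 genes. Cells were exposed for 18 h, with 0.5% DMSO in both compound and control samples. Total RNA was extracted and purified. Fold-changes were calculated by ΔΔCt using β2-microglobulin (B2M) as the housekeeping gene. Two independent biological replicates were run per cell line.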

[2] = tested on: Cellular tumor antigen p53 (Homo sapiens), P04637 [Y220C]; assay: Activation of p53 Y220C mutant in human NUGC3 cells assessed as change in PRKCA mRNA level at 60 uM after 18 hrs by RT-PCR method relative to control; assay type: cell-based
Outline: (§2)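 p53 signalling qPCR array covering 84 p53 pathway genes. Cells were exposed for 18 h, and compound and control wells both held 0.5% DMSO. Total RNA was extracted and purified. Fold-changes were calculated by the ΔΔCt method against the untreated sample, with β2-microglobulin (B2M) as the housekeeping gene. Each cell line was run in two independent biological replicates.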

[3] = tested on: Cellular tumor antigen p53 (Homo sapiens), P04637 [Y220C]; assay: Activation of p53 Y220C mutant in human NUGC3 cells assessed as change in TP53AIP1 mRNA level at 60 uM after 18 hrs by RT-PCR method relative to control; assay type: cell-based; outline: as §2
[4] = tested on: Cellular tumor antigen p53 (Homo sapiens), P04637 [Y220C]; assay: Activation of p53 Y220C mutant in human NUGC3 cells assessed as change in E2F1 mRNA level at 60 uM after 18 hrs by RT-PCR method relative to control; assay type: cell-based; outline: as §1
[5] = tested on: Cellular tumor antigen p53 (Homo sapiens), P04637 [Y220C]; assay: Activation of p53 Y220C mutant in human NUGC3 cells assessed as change in MYC mRNA level at 60 uM after 18 hrs by RT-PCR method relative to control; assay type: cell-based; outline: as §2
[6] = tested on: Cellular tumor antigen p53 (Homo sapiens), P04637 [Y220C]; assay: Activation of p53 Y220C mutant in human NUGC3 cells assessed as change in RB1 mRNA level at 60 uM after 18 hrs by RT-PCR method relative to control; assay type: cell-based; outline: as §2
[7] = tested on: Cellular tumor antigen p53 (Homo sapiens), P04637 [Y220C]; assay: Activation of p53 Y220C mutant in human NUGC3 cells assessed as change in BID mRNA level at 60 uM after 18 hrs by RT-PCR method relative to control; assay type: cell-based; outline: as §1
[8] = tested on: Cellular tumor antigen p53 (Homo sapiens), P04637 [Y220C]; assay: Activation of p53 Y220C mutant in human NUGC3 cells assessed as change in CCNE1 mRNA level at 60 uM after 18 hrs by RT-PCR method relative to control; assay type: cell-based; outline: as §1
[9] = tested on: Cellular tumor antigen p53 (Homo sapiens), P04637 [Y220C]; assay: Activation of p53 Y220C mutant in human NUGC3 cells assessed as change in CCNH mRNA level at 60 uM after 18 hrs by RT-PCR method relative to control; assay type: cell-based; outline: as §1
[10] = tested on: Cellular tumor antigen p53 (Homo sapiens), P04637 [Y220C]; assay: Activation of p53 Y220C mutant in human NUGC3 cells assessed as change in TP73 mRNA level at 60 uM after 18 hrs by RT-PCR method relative to control; assay type: cell-based; outline: as §2
[11] = molecular target: T1, Cellular tumor antigen p53 (Homo sapiens, UniProt P04637); assay: Activation of p53 in human NUGC4 cells assessed as change in APAF1 mRNA level at 60 uM after 18 hrs by RT-PCR method relative to control; assay type: cell-based; settings: read-out: FC; outline: as §2
[12] = molecular target: T1, Cellular tumor antigen p53; assay: Activation of p53 in human NUGC4 cells assessed as change in CASP9 mRNA level at 60 uM after 18 hrs by RT-PCR method relative to control; assay type: cell-based; settings: read-out: FC
Outline: (§3)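 p53 signaling qPCR array of 84 p53-pathway genes. Cells were treated in 6-well plates for 18 h with 0.5% DMSO in compound and control samples. Total RNA was extracted and fold-changes were obtained by the ΔΔCt method against untreated control, with β2-microglobulin (B2M) as housekeeping gene. Two independent biological replicates per cell line.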

[13] = molecular target: T1, Cellular tumor antigen p53; assay: Activation of p53 in human NUGC4 cells assessed as change in ESR1 mRNA level at 60 uM after 18 hrs by RT-PCR method relative to control; assay type: cell-based; settings: read-out: FC; outline: as §3
[14] = molecular target: T1, Cellular tumor antigen p53; assay: Activation of p53 in human NUGC4 cells assessed as change in EGFR mRNA level at 60 uM after 18 hrs by RT-PCR method relative to control; assay type: cell-based; settings: read-out: FC; outline: as §3
[15] = molecular target: T1, Cellular tumor antigen p53; assay: Activation of p53 in human NUGC4 cells assessed as change in MYC mRNA level at 60 uM after 18 hrs by RT-PCR method relative to control; assay type: cell-based; settings: read-out: FC; outline: as §3
[16] = molecular target: T1, Cellular tumor antigen p53; assay: Activation of p53 in human NUGC4 cells assessed as change in MDM2 mRNA level at 60 uM after 18 hrs by RT-PCR method relative to control; assay type: cell-based; settings: read-out: FC; outline: as §3
[17] = molecular target: T1, Cellular tumor antigen p53; assay: Activation of p53 in human NUGC4 cells assessed as change in MDM4 mRNA level at 60 uM after 18 hrs by RT-PCR method relative to control; assay type: cell-based; settings: read-out: FC; outline: as §3
[18] = molecular target: T1, Cellular tumor antigen p53; assay: Activation of p53 in human NUGC4 cells assessed as change in BCL2A1 mRNA level at 60 uM after 18 hrs by RT-PCR method relative to control; assay type: cell-based; settings: read-out: FC; outline: as §2
[19] = molecular target: T1, Cellular tumor antigen p53; assay: Activation of p53 in human NUGC4 cells assessed as change in MCL1 mRNA level at 60 uM after 18 hrs by RT-PCR method relative to control; assay type: cell-based; settings: read-out: FC; outline: as §3
[20] = molecular target: T1, Cellular tumor antigen p53; assay: Activation of p53 in human NUGC4 cells assessed as change in NF1 mRNA level at 60 uM after 18 hrs by RT-PCR method relative to control; assay type: cell-based; settings: read-out: FC; outline: as §3
[21] = molecular target: T1, Cellular tumor antigen p53; assay: Activation of p53 in human NUGC4 cells assessed as change in PIDD1 mRNA level at 60 uM after 18 hrs by RT-PCR method relative to control; assay type: cell-based; settings: read-out: FC
[22] = molecular target: T1, Cellular tumor antigen p53; assay: Activation of p53 in human NUGC4 cells assessed as change in CDK1 mRNA level at 60 uM after 18 hrs by RT-PCR method relative to control; assay type: cell-based; settings: read-out: FC; outline: as §3
[23] = molecular target: T1, Cellular tumor antigen p53; assay: Activation of p53 in human NUGC4 cells assessed as change in PRC1 mRNA level at 60 uM after 18 hrs by RT-PCR method relative to control; assay type: cell-based; settings: read-out: FC
[24] = molecular target: T1, Cellular tumor antigen p53; assay: Activation of p53 in human NUGC4 cells assessed as change in IL6 mRNA level at 60 uM after 18 hrs by RT-PCR method relative to control; assay type: cell-based; settings: read-out: FC; outline: as §3
[25] = molecular target: T1, Cellular tumor antigen p53; assay: Activation of p53 in human NUGC4 cells assessed as change in EGR1 mRNA level at 60 uM after 18 hrs by RT-PCR method relative to control; assay type: cell-based; settings: read-out: FC; outline: as §3
[26] = molecular target: T1, Cellular tumor antigen p53; assay: Activation of p53 in human NUGC4 cells assessed as change in TP73 mRNA level at 60 uM after 18 hrs by RT-PCR method relative to control; assay type: cell-based; settings: read-out: FC
[27] = molecular target: T1, Cellular tumor antigen p53; assay: Activation of p53 in human NUGC4 cells assessed as change in STAT1 mRNA level at 60 uM after 18 hrs by RT-PCR method relative to control; assay type: cell-based; settings: read-out: FC
[28] = molecular target: T1, Cellular tumor antigen p53; assay: Activation of p53 in human NUGC4 cells assessed as change in KRAS mRNA level at 60 uM after 18 hrs by RT-PCR method relative to control; assay type: cell-based; settings: read-out: FC; outline: as §3
[29] = tested on: Huh-7; assay: Upregulation of MDM2 mRNA level in p53 Y220C mutant knockout human HuH7 cells at 30 uM after 18 hrs by RT-PCR method; assay type: functional, cell-based

CCNC(=O)c1c(O)c(I)c(-n2cccc2)c2sc(N(CC)CC)nc12
fold change (FC) [1]: 1.2
fold change (FC) [2]: 1.1
fold change (FC) [3]: 1.5
fold change (FC) [4]: 1
fold change (FC) [5]: 2.4
fold change (FC) [6]: 0.9
fold change (FC) [7]: 1.2
fold change (FC) [8]: 1.2
fold change (FC) [9]: 1.4
fold change (FC) [10]: 1.2
fold induction at 60 µM [11]: 1
fold induction at 60 µM [12]: 1
fold induction at 60 µM [13]: 8.1
fold induction at 60 µM [14]: 1
fold induction at 60 µM [15]: 0.7
fold induction at 60 µM [16]: 0.8
fold induction at 60 µM [17]: 0.9
fold induction at 60 µM [18]: 6.1
fold induction at 60 µM [19]: 0.8
fold induction at 60 µM [20]: 0.8
fold induction at 60 µM [21]: 0.8
fold induction at 60 µM [22]: 0.8
fold induction at 60 µM [23]: 0.8
fold induction at 60 µM [24]: 7.9
fold induction at 60 µM [25]: 0.7
fold induction at 60 µM [26]: 0.4
fold induction at 60 µM [27]: 0.9
fold induction at 60 µM [28]: 0.9
Activity [29]: inactive
